Measurements taken from ChEMBL document CHEMBL1126924, “R2 C-terminal peptide inhibition of mammalian and yeast ribonucleotide reductase” (J Med Chem, 1993).
Each block holds one compound with its values, some of them ahead of it. Square brackets hold non-standard residues; d marks the D form. Peptide text beside a SMILES is read from it. aThr = C[C@H](O)[C@H](N)C(=O)O

Tests used:
[1] = target: Ribonucleoside-diphosphate reductase RR1 (Homo sapiens) (UniProt P23921+Q7LG56+P31350); assay: Relative inhibitory potency against mammalian ribonucleotide reductase; type: protein-complex assay
[2] = target: T1, Ribonucleoside-diphosphate reductase RR1 (Homo sapiens, UniProt P23921+P31350+Q7LG56); assay: Inhibition of mammalian ribonucleotide reductase; type: protein-complex assay
T1 sequence (P23921 whole entry): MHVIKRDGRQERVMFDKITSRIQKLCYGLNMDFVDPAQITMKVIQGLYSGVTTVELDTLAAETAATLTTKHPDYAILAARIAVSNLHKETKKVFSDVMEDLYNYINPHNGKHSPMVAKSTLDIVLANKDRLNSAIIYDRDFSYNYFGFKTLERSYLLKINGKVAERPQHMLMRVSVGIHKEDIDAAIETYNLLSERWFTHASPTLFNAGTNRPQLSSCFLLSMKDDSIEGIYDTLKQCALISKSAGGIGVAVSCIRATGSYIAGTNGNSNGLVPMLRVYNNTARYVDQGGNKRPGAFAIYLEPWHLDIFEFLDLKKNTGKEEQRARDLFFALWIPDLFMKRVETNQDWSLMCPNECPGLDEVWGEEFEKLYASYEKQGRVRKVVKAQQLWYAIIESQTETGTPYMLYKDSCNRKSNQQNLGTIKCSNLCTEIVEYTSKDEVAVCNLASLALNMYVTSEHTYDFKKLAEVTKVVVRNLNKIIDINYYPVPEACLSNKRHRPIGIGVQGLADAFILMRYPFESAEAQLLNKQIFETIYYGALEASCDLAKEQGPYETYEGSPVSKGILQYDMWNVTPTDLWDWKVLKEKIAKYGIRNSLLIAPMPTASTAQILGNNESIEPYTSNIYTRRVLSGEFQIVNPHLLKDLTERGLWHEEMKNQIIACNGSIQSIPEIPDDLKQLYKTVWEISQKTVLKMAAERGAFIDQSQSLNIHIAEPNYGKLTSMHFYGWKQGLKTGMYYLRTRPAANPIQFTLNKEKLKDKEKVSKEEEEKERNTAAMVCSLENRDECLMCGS
T1 sequence (Q7LG56 whole entry): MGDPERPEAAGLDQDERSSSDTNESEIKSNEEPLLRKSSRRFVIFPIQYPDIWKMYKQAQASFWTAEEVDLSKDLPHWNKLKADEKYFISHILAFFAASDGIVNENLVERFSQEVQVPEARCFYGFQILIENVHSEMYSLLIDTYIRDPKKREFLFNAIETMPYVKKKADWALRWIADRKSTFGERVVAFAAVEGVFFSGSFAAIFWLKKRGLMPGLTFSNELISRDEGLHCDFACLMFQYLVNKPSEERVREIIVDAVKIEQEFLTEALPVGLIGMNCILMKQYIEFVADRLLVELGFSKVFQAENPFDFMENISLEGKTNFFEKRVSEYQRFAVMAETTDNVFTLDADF
T1 sequence (P31350 whole entry): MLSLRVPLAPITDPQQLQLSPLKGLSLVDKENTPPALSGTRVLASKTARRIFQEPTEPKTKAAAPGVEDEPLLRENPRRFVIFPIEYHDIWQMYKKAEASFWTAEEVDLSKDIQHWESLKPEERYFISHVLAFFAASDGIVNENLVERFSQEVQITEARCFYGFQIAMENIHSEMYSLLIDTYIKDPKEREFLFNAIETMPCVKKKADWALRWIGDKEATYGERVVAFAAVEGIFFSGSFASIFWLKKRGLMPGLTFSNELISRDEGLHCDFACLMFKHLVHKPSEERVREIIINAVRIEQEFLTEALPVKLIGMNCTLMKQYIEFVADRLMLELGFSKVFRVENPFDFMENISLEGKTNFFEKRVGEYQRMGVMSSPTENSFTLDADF
Method in brief: (§1)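 Calf thymus R1 (1 μg) with cloned mouse R2 (2 μg) expressed in E. coli from pET-M2. CDP reduction was run at 35 °C with DTT as reductant. [³H]dCDP was separated on aminophenylboronate and counted by scintillation.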

[3] = target: T2, Ribonucleoside-diphosphate reductase large subunit (Mus musculus, UniProt P07742); assay: Inhibitory activity of compound against mammalian ribonucleotide reductase; Range is 29-30; method in brief: as §1
T2 sequence (P07742 whole entry): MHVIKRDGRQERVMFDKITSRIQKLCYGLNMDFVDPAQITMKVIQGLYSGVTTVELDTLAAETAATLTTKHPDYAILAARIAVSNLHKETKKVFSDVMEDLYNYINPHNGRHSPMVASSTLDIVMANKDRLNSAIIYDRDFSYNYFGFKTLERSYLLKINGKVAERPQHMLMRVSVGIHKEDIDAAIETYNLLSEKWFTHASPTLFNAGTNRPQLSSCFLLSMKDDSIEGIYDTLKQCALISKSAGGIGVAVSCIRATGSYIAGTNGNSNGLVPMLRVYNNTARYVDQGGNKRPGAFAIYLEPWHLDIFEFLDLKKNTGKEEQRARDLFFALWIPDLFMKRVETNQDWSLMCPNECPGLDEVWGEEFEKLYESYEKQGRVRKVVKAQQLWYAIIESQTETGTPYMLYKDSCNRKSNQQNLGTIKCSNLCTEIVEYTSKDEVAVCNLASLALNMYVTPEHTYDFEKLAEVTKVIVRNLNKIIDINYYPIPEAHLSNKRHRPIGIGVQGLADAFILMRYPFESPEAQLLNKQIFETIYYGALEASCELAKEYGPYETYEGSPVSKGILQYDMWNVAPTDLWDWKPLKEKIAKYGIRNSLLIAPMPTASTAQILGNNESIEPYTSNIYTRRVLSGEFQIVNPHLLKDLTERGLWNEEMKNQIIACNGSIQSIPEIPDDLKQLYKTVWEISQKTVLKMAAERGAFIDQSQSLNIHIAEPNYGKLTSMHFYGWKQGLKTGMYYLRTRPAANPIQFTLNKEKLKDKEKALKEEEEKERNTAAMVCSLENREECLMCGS

[4] = target: T2, Ribonucleoside-diphosphate reductase large subunit; assay: Inhibitory activity of compound against mammalian ribonucleotide reductase; Range is 48-58; method in brief: as §1
[5] = target: T2, Ribonucleoside-diphosphate reductase large subunit; assay: Inhibitory activity of compound against mammalian ribonucleotide reductase; Range is 8-20; method in brief: as §1
[6] = target: T2, Ribonucleoside-diphosphate reductase large subunit; assay: Inhibitory activity of compound against mammalian ribonucleotide reductase; Range is 25-29; method in brief: as §1
[7] = target: T2, Ribonucleoside-diphosphate reductase large subunit; assay: Inhibitory activity of compound against mammalian ribonucleotide reductase; Range is 286-336; method in brief: as §1
[8] = target: T2, Ribonucleoside-diphosphate reductase large subunit; assay: Inhibitory activity of compound against mammalian ribonucleotide reductase; Range is 9-15; method in brief: as §1

Compound: Ac-LDADF-OH
RI [1]: < 3%
IC50 [2]: > 400 µM

Compound: CC(=O)N[C@H](C(=O)N[C@@H](CC(C)C)C(=O)N[C@@H](CC(=O)O)C(=O)N[C@@H](C)C(=O)N[C@@H](CC(=O)O)C(=O)N[C@@H](Cc1ccccc1)C(=O)O)[C@H](C)O
RI [1]: < 3%

Compound: Ac-LTLDADF-OH
IC50 [2]: > 400 µM

Compound: CC(=O)N[C@@H](Cc1ccccc1)C(=O)N[C@H](C(=O)N[C@@H](CC(C)C)C(=O)N[C@@H](CC(=O)O)C(=O)N[C@@H](C)C(=O)N[C@@H](CC(C)C)C(=O)N[C@@H](Cc1ccccc1)C(=O)O)[C@@H](C)O
IC50 [3]: 29 µM

Compound: CC(=O)N[C@@H](Cc1ccccc1)C(=O)N[C@H](C(=O)N[C@@H](C)C(=O)N[C@@H](CC(=O)O)C(=O)N[C@@H](C)C(=O)N[C@@H](CC(=O)O)C(=O)N[C@@H](Cc1ccccc1)C(=O)O)[C@H](C)O
RI [1]: 4.9%

Compound: CC(=O)N[C@@H](Cc1ccccc1)C(=O)N[C@H](C(=O)N[C@@H](CC(C)C)C(=O)N[C@@H](CC(N)=O)C(=O)N[C@@H](C)C(=O)N[C@@H](CC(=O)O)C(=O)N[C@@H](Cc1ccccc1)C(=O)O)[C@@H](C)O
IC50 [6]: 25 µM

Continued, values first:

RI [1]: 18%
Compound: CC(=O)N[C@@H](Cc1ccccc1)C(=O)N[C@H](C(=O)N[C@@H](Cc1ccccc1)C(=O)N[C@@H](CC(=O)O)C(=O)N[C@@H](C)C(=O)N[C@@H](CC(=O)O)C(=O)N[C@@H](Cc1ccccc1)C(=O)O)[C@H](C)O

IC50 [4]: 48 µM
Compound: CC(=O)N[C@@H](Cc1ccccc1)C(=O)N[C@H](C(=O)N[C@@H](Cc1ccccc1)C(=O)N[C@@H](CC(=O)O)C(=O)N[C@@H](C)C(=O)N[C@@H](CC(=O)O)C(=O)N[C@@H](Cc1ccccc1)C(=O)O)[C@@H](C)O

RI [1]: 40%
Compound: CC(=O)N[C@@H](Cc1ccccc1)C(=O)N[C@H](C(=O)N[C@@H](CC(C)C)C(=O)N[C@@H](CC(N)=O)C(=O)N[C@@H](C)C(=O)N[C@@H](CC(=O)O)C(=O)N[C@@H](Cc1ccccc1)C(=O)O)[C@H](C)O

RI [1]: 3%
Compound: CC(=O)N[C@@H](Cc1ccccc1)C(=O)N[C@H](C(=O)N[C@@H](CC(C)C)C(=O)N[C@@H](CC(=O)O)C(=O)N[C@@H](CC(=O)O)C(=O)N[C@@H](Cc1ccccc1)C(=O)O)[C@H](C)O

RI [1]: 100%
Compound: CC(=O)N[C@@H](Cc1ccccc1)C(=O)N[C@H](C(=O)N[C@@H](CC(C)C)C(=O)N[C@@H](CC(=O)O)C(=O)N[C@@H](C)C(=O)N[C@@H](CC(=O)O)C(=O)N[C@@H](Cc1ccccc1)C(=O)O)[C@H](C)O (Ac-F[aThr]LDADF-OH)

IC50 [5]: 8 µM
Compound: CC(=O)N[C@@H](CO)C(=O)N[C@@H](Cc1ccccc1)C(=O)N[C@H](C(=O)N[C@@H](CC(C)C)C(=O)N[C@@H](CC(=O)O)C(=O)N[C@@H](C)C(=O)N[C@@H](CC(=O)O)C(=O)N[C@@H](Cc1ccccc1)C(=O)O)[C@@H](C)O

IC50 [7]: 286 µM
Compound: CC(=O)N[C@@H](Cc1ccccc1)C(=O)N[C@H](C(=O)N[C@@H](CC(C)C)C(=O)N[C@@H](C)C(=O)N[C@@H](C)C(=O)N[C@@H](CC(=O)O)C(=O)N[C@@H](Cc1ccccc1)C(=O)O)[C@@H](C)O

IC50 [8]: 9 µM
Compound: CC(=O)N[C@@H](CC(N)=O)C(=O)N[C@@H](CO)C(=O)N[C@@H](Cc1ccccc1)C(=O)N[C@H](C(=O)N[C@@H](CC(C)C)C(=O)N[C@@H](CC(=O)O)C(=O)N[C@@H](C)C(=O)N[C@@H](CC(=O)O)C(=O)N[C@@H](Cc1ccccc1)C(=O)O)[C@@H](C)O
